From ChEMBL document CHEMBL1137766, “Synthesis and biological evaluation of 3,4,6-triaryl-2-pyranones as a potential new class of anti-breast cancer agents” (Bioorg Med Chem, 2009)
Activity calls are given as the source filed them. No cut-off for these calls is given here.

What was measured:
[1] = tested on: MCF7; assay: Antiproliferative activity against human MCF7 cells expressing estrogen receptor after 48 hrs by MTT assay; type: functional, cell-based; settings: MCF7, 48 h
How it was run: (§1)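 MTT reduction: 1 × 10⁴ cells/well seeded in DMEM with 10% FBS, incubated 24 h at 37 °C in CO₂. Compounds diluted in culture medium and applied for 48 h. MTT (5 mg/mL stock) added for 4 h, formazan dissolved in DMSO, absorbance read at 540 nm. IC50 taken from growth inhibition. Vehicle control 0.001% DMSO.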

[2] = tested on: MDA-MB-231; assay: Antiproliferative activity against human estrogen receptor deficient MDA-MB-231 cells after 48 hrs by MTT assay; type: functional, cell-based; settings: MDA-MB-231, 48 h; how it was run: as §1
[3] = tested on: Vero; assay: Cytotoxicity against african green monkey Vero cells after 48 hrs by MTT assay; type: cell-based; settings: chlorocebus sabaeus
[4] = Cytotoxicity against osteoblasts after 48 hrs by MTT assay; type: cell-based; settings: osteoblast
[5] = target: T1, Estrogen receptor (Homo sapiens) (UniProt P03372); assay: Transactivation of ERalpha expressed in african green monkey COS7 cells at 5 uM after 24 hrs by luciferase reporter gene assay; type: cell-based; settings: COS-7
T1 sequence (whole entry): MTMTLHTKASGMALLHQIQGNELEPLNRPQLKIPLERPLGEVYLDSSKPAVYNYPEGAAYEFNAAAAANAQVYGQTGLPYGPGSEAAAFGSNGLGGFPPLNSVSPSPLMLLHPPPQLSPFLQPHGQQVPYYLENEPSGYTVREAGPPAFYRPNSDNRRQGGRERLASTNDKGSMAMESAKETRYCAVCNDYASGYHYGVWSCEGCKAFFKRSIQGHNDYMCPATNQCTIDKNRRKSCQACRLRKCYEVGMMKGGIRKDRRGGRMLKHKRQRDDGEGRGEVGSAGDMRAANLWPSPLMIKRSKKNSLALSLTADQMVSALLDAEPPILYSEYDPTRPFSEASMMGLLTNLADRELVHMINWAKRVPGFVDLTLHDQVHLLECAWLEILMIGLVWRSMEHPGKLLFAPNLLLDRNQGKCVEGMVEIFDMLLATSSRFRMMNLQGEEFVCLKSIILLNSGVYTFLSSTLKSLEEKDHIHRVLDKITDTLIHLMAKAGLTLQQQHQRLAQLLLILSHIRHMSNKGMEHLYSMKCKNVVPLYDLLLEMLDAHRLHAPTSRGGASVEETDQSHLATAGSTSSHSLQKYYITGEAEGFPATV
How it was run: (§2)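 Cos-7 cells, 40,000 per well, seeded 24 h before co-transfection with 200 ng pGL3-Gal4Tk-Luc reporter plus ERα or ERβ expression plasmid and pRL-CMV. Compounds given, then cells harvested 24 h post-transfection for dual-luciferase assay. Firefly signal normalised to Renilla and GFP, expressed as fold over VP-16 control. Mean ± SD of three independent experiments.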

[6] = target: Estrogen receptor beta (Homo sapiens) (UniProt Q92731); assay: Transactivation of ERbeta expressed in african green monkey COS7 cells at 5 uM after 24 hrs by luciferase reporter gene assay; type: cell-based; settings: COS-7; how it was run: as §2
Estrogen receptor beta (Homo sapiens), sequence (Q92731 whole entry, the tested form may be a part): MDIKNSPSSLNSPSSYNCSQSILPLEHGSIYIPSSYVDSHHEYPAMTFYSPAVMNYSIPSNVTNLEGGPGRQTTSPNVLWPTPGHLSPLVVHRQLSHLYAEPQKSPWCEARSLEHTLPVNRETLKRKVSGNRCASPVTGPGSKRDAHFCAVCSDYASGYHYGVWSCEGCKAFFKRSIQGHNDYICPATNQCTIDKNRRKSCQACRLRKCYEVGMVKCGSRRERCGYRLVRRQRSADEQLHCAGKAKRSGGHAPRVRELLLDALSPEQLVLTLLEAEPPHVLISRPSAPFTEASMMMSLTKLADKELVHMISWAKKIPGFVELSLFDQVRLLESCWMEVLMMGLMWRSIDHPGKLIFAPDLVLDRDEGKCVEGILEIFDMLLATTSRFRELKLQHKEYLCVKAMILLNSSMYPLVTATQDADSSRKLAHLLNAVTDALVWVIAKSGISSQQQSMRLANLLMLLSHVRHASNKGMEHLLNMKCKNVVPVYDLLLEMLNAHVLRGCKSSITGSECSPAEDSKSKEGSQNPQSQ

[7] = tested on: MCF7; assay: Induction of apoptosis in human MCF7 cells assessed as DNA fragmentation at 10 uM after 24 hrs by ELISA; type: functional, cell-based
How it was run: (§3)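 BrdU-labelled cells incubated with compound for 24 h. Cells lysed 30 min at rt and spun at 250g for 10 min. Supernatant captured on adsorbed anti-DNA antibody, fixed by microwave 5 min, then probed 90 min with peroxidase anti-BrdU; OD read at 370 nm. Kit positive and negative controls used. Duplicates from two independent experiments.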

[8] = tested on: MCF7; assay: Induction of apoptosis in human MCF7 cells assessed as DNA fragmentation at 20 uM after 24 hrs by ELISA; type: functional, cell-based; how it was run: as §3
[9] = tested on: MDA-MB-231; assay: Induction of apoptosis in human MDA-MB-231 cells assessed as DNA fragmentation at 20 uM after 24 hrs by ELISA; type: functional, cell-based; how it was run: as §3
[10] = tested on: MDA-MB-231; assay: Induction of apoptosis in human MDA-MB-231 cells assessed as morphological changes at 10 uM after 18 hrs using Hoechst 33342 staining by fluorescent microscopy; type: functional, cell-based
How it was run: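 10,000 cells seeded on 18-mm coverslips and grown 24 h. Medium replaced, then cells treated with 10 µM compound for 18 h. Stained with Hoechst 33342 0.5 µg/ml in 4% paraformaldehyde for 30 min at 37 °C. Random fields imaged by fluorescence microscopy; viable versus apoptotic cells judged qualitatively by fluorescence and nuclear fragmentation.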

[11] = tested on: MCF7; assay: Induction of apoptosis in human MCF7 cells assessed as caspase induction at 20 uM after 24 hrs by fluorescence assay; type: functional, cell-based
How it was run: (§4)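 Caspase kit covering caspases 2, 3, 6, 7, 8, 9 and 10. MCF-7 cells serum-deprived 4 h, then treated with compound for 24 h at various concentrations. DEVD-rhodamine-110 substrate added; released rhodamine-110 fluorescence read at 560 nm. Camptothecin-treated U937 cells served as positive control. Duplicates from two independent experiments.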

[12] = tested on: MDA-MB-231; assay: Induction of apoptosis in human MDA-MB-231 cells assessed as caspase induction at 20 uM after 24 hrs by fluorescence assay; type: functional, cell-based
[13] = tested on: MDA-MB-231; assay: Induction of apoptosis in human MDA-MB-231 cells assessed as caspase induction at 40 uM after 24 hrs by fluorescence assay; type: functional, cell-based
[14] = tested on: MCF7; assay: Induction of apoptosis in human MCF7 cells assessed as caspase induction at 40 uM after 24 hrs by fluorescence assay; type: functional, cell-based; how it was run: as §4
[15] = tested on: MDA-MB-231; assay: Induction of apoptosis in human MDA-MB-231 cells assessed as DNA fragmentation at 10 uM after 24 hrs by ELISA; type: functional, cell-based; how it was run: as §3
[16] = target: T2, Prostaglandin G/H synthase 2 (Homo sapiens, UniProt P35354)
T2 sequence (P35354 whole entry): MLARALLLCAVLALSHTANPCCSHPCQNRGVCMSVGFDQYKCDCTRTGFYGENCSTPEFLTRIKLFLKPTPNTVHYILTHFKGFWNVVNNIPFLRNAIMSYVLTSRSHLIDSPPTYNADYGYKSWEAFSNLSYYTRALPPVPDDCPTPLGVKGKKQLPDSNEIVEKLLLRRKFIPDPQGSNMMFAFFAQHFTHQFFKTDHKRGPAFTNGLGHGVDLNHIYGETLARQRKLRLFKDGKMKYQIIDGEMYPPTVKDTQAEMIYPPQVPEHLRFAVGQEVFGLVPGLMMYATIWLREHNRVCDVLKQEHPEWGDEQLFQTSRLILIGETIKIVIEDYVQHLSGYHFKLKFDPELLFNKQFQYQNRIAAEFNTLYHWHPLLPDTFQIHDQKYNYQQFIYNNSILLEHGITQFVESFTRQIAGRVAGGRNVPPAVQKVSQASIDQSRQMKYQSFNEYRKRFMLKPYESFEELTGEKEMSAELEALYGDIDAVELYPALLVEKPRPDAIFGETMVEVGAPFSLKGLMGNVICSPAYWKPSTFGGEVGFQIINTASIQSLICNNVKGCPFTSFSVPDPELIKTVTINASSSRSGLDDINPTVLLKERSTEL

Row | SMILES | IC50 [1] [µM] | IC50 [2] [µM] | Activity [3] | Activity [4] | other results
1 | O=c1oc(-c2ccc(O)cc2)cc(-c2ccccc2)c1-c1ccccc1 | 21 | 13 | Toxic | Toxic | 
2 | O=c1oc(-c2ccccc2)cc(-c2ccc(OCCN3CCCCC3)cc2)c1-c1ccccc1 | 26 | 11 | Toxic | Toxic | 
3 | O=c1oc(-c2ccc(O)cc2)cc(-c2ccccc2)c1-c1ccc(O)cc1 | 26 | > 100 |  |  | 
4 | O=c1oc(-c2ccccc2)cc(-c2ccccc2)c1-c1ccc(OCCN2CCCC2)cc1 | 23 | > 100 |  |  | 
5 | COc1ccc(-c2cc(-c3ccccc3)oc(=O)c2-c2ccc(OCCN3CCCCC3)cc2)cc1 | 16 | 12 | Toxic | Toxic | 
6 | O=c1oc(-c2ccc(OCCN3CCCCC3)cc2)cc(-c2ccccc2)c1-c1ccccc1 | 24 | > 100 |  |  | 
7 | O=c1oc(-c2ccc(OCCN3CCCC3)cc2)cc(-c2ccccc2)c1-c1ccccc1 | 25 | 34 | Toxic | Toxic | 
8 | CC/C(=C(\c1ccccc1)c1ccc(OCCN(C)C)cc1)c1ccccc1 [TAMOXIFEN] | 10 | 20 |  |  | 
9 | COc1ccc(-c2cc(-c3ccccc3)c(-c3ccc(S(C)(=O)=O)cc3)c(=O)o2)cc1 |  |  |  |  | IC50 [16]: 0.02 µM
10 | O=c1oc(-c2ccccc2)cc(-c2ccc(OCCN3CCCC3)cc2)c1-c1ccccc1 | 14 | 9 | Toxic | Toxic | 
11 | COc1ccc(-c2cc(-c3ccccc3)c(-c3ccc(O)cc3)c(=O)o2)cc1 | 14 | 17 | Non-toxic | Non-toxic | Activity [5]: inactive; Activity [6]: inactive; Activity [7]: inactive; Activity [8]: inactive; Activity [10]: Active; Activity [11]: Active; Activity [12]: inactive; Activity [13]: inactive

Further lines, with some results ahead:

Row | IC50 [1] [µM] | IC50 [2] [µM] | SMILES | Activity [3] | Activity [4] | other results
12 | 38 | > 100 | O=c1oc(-c2ccccc2)cc(-c2ccc(O)cc2)c1-c1ccccc1 |  |  | 
13 | 24 | 27 | O=c1oc(-c2ccccc2)cc(-c2ccc(O)cc2)c1-c1ccc(O)cc1 | Non-toxic | Non-toxic | Activity [5]: inactive; Activity [6]: inactive; Activity [7]: Active; Activity [8]: Active; Activity [9]: Active; Activity [10]: Active; Activity [11]: Active; Activity [12]: inactive; Activity [13]: inactive
14 | 25 | 38 | O=c1oc(-c2ccccc2)cc(-c2ccccc2)c1-c1ccc(O)cc1 | Non-toxic | Non-toxic | Activity [5]: inactive; Activity [6]: inactive; Activity [7]: inactive; Activity [8]: inactive; Activity [10]: Active; Activity [14]: Active
15 | > 50 | > 100 | O=c1oc(-c2ccccc2)cc(-c2ccccc2)c1-c1ccc(OCCN2CCCCC2)cc1 |  |  | 
16 | 14 | 26 | O=c1oc(-c2ccc(O)cc2)cc(-c2ccc(O)cc2)c1-c1ccccc1 | Non-toxic | Non-toxic | Activity [5]: inactive; Activity [6]: inactive; Activity [8]: Active; Activity [15]: Active; Activity [9]: Active; Activity [10]: Active; Activity [11]: Active; Activity [12]: inactive; Activity [13]: inactive
17 | > 50 | > 100 | COc1ccc(-c2cc(-c3ccccc3)oc(=O)c2-c2ccc(O)cc2)cc1 |  |  | 
